Only some compounds are listed: those with a hit (about 1.2% of all), similar ones and a draw of the others.
ARNT TACC3 PPI – ARNT/TACC3 interaction disruption; AlphaScreen His-ARNT PAS-B/GST-TACC3 binding, luminescence; TACC3 fragment carries E629A point mutation; inhibition, % at 9.99 µM; 0.66% of 390,000 active;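 active = mean inhibition of replicates at least 50% and at least half of replicates each reaching 50%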;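 note: 0% = complete ARNT plus TACC3 wells and 100% = ARNT alone without TACC3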
CAL PDZ FP-1 – inhibitors of human CAL PDZ peptide binding; Q9HD26; purified CAL PDZ, TMR-peptide fluorescence polarization, 1 h; inhibition, % at 24.9 µM; 0.92% of 300,000 active;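 active = mean inhibition of at least 30% with at least half of replicates also reaching 30%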;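 note: 0% = DMSO neutral control and 100% = excess unlabeled competitor peptide PRC23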
CaV13 FRET inh – Primary screen for inhibitors of IQ motif and Ca2+-dependent inactivation inhibitor domain binding in CACNA1D, Förster resonance energy transfer in living cells, …; HEK cells, CFP/YFP FRET ICDI-IQ, plate reader, 10 min; percent FRET-ratio fall versus neutral wells; inhibition, % at 12.3 µM; 0.098% of 340,000 active;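 active = mean replicate inhibition of at least 30% and at least 1% of replicates passing that level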;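 note: 0% = median of the neutral control wells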
CAL PDZ FP-2 – inhibitors of human CAL PDZ peptide binding. Q9HD26. purified CAL PDZ, TMR-peptide fluorescence polarization, 1 h. inhibition, % at 20 µM. 0.02% of 330,000 active;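 active = highest replicate inhibition of at least 40%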;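 note: plate controls were DMSO neutral control wells for no effect and unlabeled competitor peptide control wells for full effect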
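System: tagged CAL PDZ domain. Schedule: 1 h room-temperature incubation prior to read. Signal: fluorescence polarization (mP). Measure: percent inhibition from loss of millipolarization.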
* = called active by the depositor.

How did O=C(NCc1ccccc1Cl)C1CCCN1S(=O)(=O)c1ccccc1F (stereo not drawn) do in these assays?
ARNT TACC3 PPI: -8; CAL PDZ FP-1: -1; CaV13 FRET inh: -5; CAL PDZ FP-2: -3

How did COc1cccc(NC(=O)N[C@H]2CC[C@H](CC(=O)N3CCN(C)CC3)O[C@H]2CO)c1 do in these assays?
ARNT TACC3 PPI: -2

What do the screens show for `COc1ccc(-c2noc(-c3ccccc3C(=O)NCC3CCCO3)n2)cc1` (stereo not drawn)?
ARNT TACC3 PPI: -1; CAL PDZ FP-1: 70*; CaV13 FRET inh: 2; CAL PDZ FP-2: -1

Results for CC(C)CC#Cc1ccc2c(c1)O[C@@H](CN(C)C(=O)Cc1ccccn1)[C@@H](C)CN([C@H](C)CO)S2(=O)=O ?
ARNT TACC3 PPI: -4

Results for O=C(C1CCCC1)N1C[C@H]2[C@@H](c3ccccc31)[C@@H](CO)N2C(=O)c1cccnc1 ?
ARNT TACC3 PPI: -4

What do the screens show for `CCOC(=O)C1=C(C)C/C(=N\NC(=O)c2ccccc2O)CC1`?
ARNT TACC3 PPI: 33; CAL PDZ FP-1: 86*; CaV13 FRET inh: -15; CAL PDZ FP-2: -1

Results for CC(=O)c1ccc(N2CCN(S(=O)(=O)c3ccc4c(c3)CC(C)N4C(=O)C3CC3)CC2)cc1 (stereo not drawn) ?
ARNT TACC3 PPI: -1; CAL PDZ FP-1: 72*; CaV13 FRET inh: -7; CAL PDZ FP-2: 0

Results for C=CCOc1ccc(Oc2cc(C)nc(SC)n2)nn1 ?
ARNT TACC3 PPI: 3; CAL PDZ FP-1: 43*; CaV13 FRET inh: -5

Results for CN(C)CCN(C(=O)c1cccs1)c1nc2cc3c(cc2s1)OCCO3 ?
ARNT TACC3 PPI: 2; CAL PDZ FP-1: 41*; CaV13 FRET inh: -8; CAL PDZ FP-2: 0

How did CCOC(=O)Cn1c(=O)oc2cc(S(=O)(=O)N(CCN(C)C)Cc3ccccc3)ccc21 do in these assays?
ARNT TACC3 PPI: 0; CAL PDZ FP-1: -2; CaV13 FRET inh: -5; CAL PDZ FP-2: 0

How did C[C@@H]1CCCCO[C@H](CN(C)S(=O)(=O)c2ccc(F)cc2)[C@H](C)CN([C@@H](C)CO)C(=O)c2cc(NC(=O)Nc3ccccc3)ccc2O1 do in these assays?
ARNT TACC3 PPI: -7

Results for COc1ccc(CCN(C)C(=O)C2CCN(Cc3cccc(OC)c3OC)CC2)cc1OC ?
ARNT TACC3 PPI: -4; CAL PDZ FP-1: 37*; CaV13 FRET inh: 5; CAL PDZ FP-2: 4

Results for CCCn1nnnc1SCC(=O)N1CCCC1 ?
ARNT TACC3 PPI: -3; CAL PDZ FP-1: 43*; CAL PDZ FP-2: -1

How did Cc1noc(C)c1S(=O)(=O)N(C)C[C@@H]1Oc2ccc(NC(=O)C3CC3)cc2CC(=O)N([C@H](C)CO)C[C@@H]1C do in these assays?
ARNT TACC3 PPI: 3

Results for COc1ccc(-n2nc(C(=O)NCC(=O)N3CCCC(C)C3)c3ccccc3c2=O)cc1 (stereo not drawn) ?
ARNT TACC3 PPI: 2; CAL PDZ FP-1: -2; CaV13 FRET inh: -3; CAL PDZ FP-2: 0

What do the screens show for `CNC[C@@H]1OCCCC[C@H](C)Oc2ccc(NS(=O)(=O)c3ccc(OC)cc3)cc2C(=O)N([C@@H](C)CO)C[C@@H]1C`?
ARNT TACC3 PPI: -1

Results for COc1ccc(Br)c(C(=O)Nc2ccc(F)cc2)c1 ?
ARNT TACC3 PPI: -4; CAL PDZ FP-1: 40*; CaV13 FRET inh: -5; CAL PDZ FP-2: -1

Results for C[C@H](CO)N1C[C@H](C)[C@@H](CN(C)Cc2ccc(Cl)c(Cl)c2)Oc2ccc(NC(=O)CCN3CCOCC3)cc2CC1=O ?
ARNT TACC3 PPI: 4

What do the screens show for `COc1ccccc1NC(=O)NCCCN1CCN(c2cccc(Cl)c2)CC1`?
ARNT TACC3 PPI: 48*; CAL PDZ FP-1: -4; CaV13 FRET inh: -6; CAL PDZ FP-2: -2

How did COc1ccc(-c2csc(N3C(=O)CNC3=S)n2)cc1 do in these assays?
ARNT TACC3 PPI: 2; CAL PDZ FP-1: 67*; CaV13 FRET inh: -4; CAL PDZ FP-2: -1

Results for C[C@H]1CN([C@@H](C)CO)S(=O)(=O)c2ccc(-c3ccccc3)cc2O[C@H]1CN(C)C(=O)Nc1ccccc1F ?
ARNT TACC3 PPI: 5

What do the screens show for `COc1cc(-c2noc(CCCC(=O)Nc3cccnc3)n2)cc(OC)c1OC`?
ARNT TACC3 PPI: 27; CAL PDZ FP-1: 69*; CaV13 FRET inh: -2; CAL PDZ FP-2: -1

How did CCOC(=O)c1c(N)c(C#N)c2n1CCCCC2 do in these assays?
ARNT TACC3 PPI: 0; CAL PDZ FP-1: 37*

How did CCS(=O)(=O)Nc1ccc2c(c1)C(=O)N(C)[C@H]1CC[C@@H](CC(=O)Nc3ccccc3)O[C@@H]1CO2 do in these assays?
ARNT TACC3 PPI: 7

What do the screens show for `Cc1cc(NC(=O)CSc2nnc(CNC(=O)c3cccc(C(F)(F)F)c3)o2)no1`?
ARNT TACC3 PPI: 46*; CAL PDZ FP-1: -3; CaV13 FRET inh: -6; CAL PDZ FP-2: -2

What do the screens show for `CCCCOc1ccc(C(=O)O)cc1`?
ARNT TACC3 PPI: -2; CAL PDZ FP-1: 2

Results for CN(C)CCNc1nc(S(=O)(=O)c2ccccc2)c(Cl)s1 ?
ARNT TACC3 PPI: 22; CAL PDZ FP-1: 83*; CaV13 FRET inh: -6; CAL PDZ FP-2: -1

What do the screens show for `Cc1cc(=O)n2nc(N3CCC(C(=O)NCc4cccc(Br)c4)CC3)sc2n1`?
ARNT TACC3 PPI: 4; CAL PDZ FP-1: 119*; CaV13 FRET inh: -13; CAL PDZ FP-2: -1

How did CC(=NNc1nc2ccccc2o1)c1cc2ccccc2cn1 do in these assays?
ARNT TACC3 PPI: 5; CAL PDZ FP-1: -7; CaV13 FRET inh: -10; CAL PDZ FP-2: -2

How did C=CCN=c1scc(-c2ccco2)n1/N=C/c1ccc(O)c(O)c1O do in these assays?
ARNT TACC3 PPI: 49*; CAL PDZ FP-1: 5; CaV13 FRET inh: -3; CAL PDZ FP-2: 2

What do the screens show for `N#CC(CCc1ccc([N+](=O)[O-])cc1)(CCc1ccc([N+](=O)[O-])cc1)C(N)=O`?
ARNT TACC3 PPI: -19; CAL PDZ FP-1: 43*; CaV13 FRET inh: -11; CAL PDZ FP-2: -2

What do the screens show for `NNC(=O)CSc1cccc2cccnc12`?
ARNT TACC3 PPI: 48*; CAL PDZ FP-1: -1; CaV13 FRET inh: -3; CAL PDZ FP-2: -5

What do the screens show for `C=CCOC(=O)C1=C(C)NC(C)=C(C(=O)OCC=C)C1c1ccc(C)o1`?
ARNT TACC3 PPI: -1; CAL PDZ FP-1: -6; CaV13 FRET inh: -2; CAL PDZ FP-2: 0

Results for COc1ccc(Cn2c(=N)c(C(=O)NC3CCCCC3)cc3c(=O)n4ccccc4nc32)cc1 ?
ARNT TACC3 PPI: 0; CAL PDZ FP-1: 2; CaV13 FRET inh: -1; CAL PDZ FP-2: -3

Results for O=C1COc2ccccc2CN1 ?
ARNT TACC3 PPI: -5; CAL PDZ FP-1: active; CaV13 FRET inh: -7; CAL PDZ FP-2: -1

What do the screens show for `CCCCNS(=O)(=O)c1ccc2nc(SCC(=O)Nc3sccc3C#N)[nH]c2c1`?
ARNT TACC3 PPI: 4; CAL PDZ FP-1: 35*; CaV13 FRET inh: -4

Compound activity from PubChem BioAssay.
